Test results: ChEMBL document CHEMBL1124270, “Quinolone antibacterial agents. Synthesis and structure-activity relationships of 8-substituted quinoline-3-carboxylic acids and 1,8-naphthyridine-3-carboxylic acids” (1988)
≈ marks a conversion by molar mass, not a printed value.

Columns and labels:
Format in all cases: functional
[1] = system: Escherichia coli; experiment: Minimum inhibitory concentration against Escherichia coli H560 in vitro.
[2] = system: Escherichia coli; experiment: Minimum concentration needed to produce linear DNA at an intensity relative to oxolinic at 10 ug/mL in Escherichia coli H560 in vitro.
Method in brief: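 DNA gyrase cleavage test, run as previously described: end point is the lowest drug level (µg/mL) that yields linear DNA at a band intensity matching oxolinic acid at 10 µg/mL. Values come from duplicate or triplicate experiments and are stated as accurate to ±50%.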

[3] = system: Mus musculus; experiment: In vivo potency against Escherichia coli vogel using mouse protection assay when given perorally; details: po, read-out: PD50
[4] = system: Klebsiella pneumoniae; experiment: Minimum inhibitory concentration against Klebsiella pneumoniae MGH-2 in vitro.
[5] = system: Streptococcus pyogenes; experiment: Minimum inhibitory concentration against Streptococcus pyogenes C203 in vitro.
[6] = system: Mus musculus; experiment: In vivo potency against Escherichia coli vogel using mouse protection assay when given subcutaneously; details: sc, read-out: PD50
[7] = system: Providencia rettgeri; experiment: Minimum inhibitory concentration against Providencia rettgeri H1771 in vitro.
[8] = system: Escherichia coli; experiment: Minimum inhibitory concentration against Escherichia coli vogel in vitro.
[9] = system: Streptococcus pneumoniae; experiment: Minimum inhibitory concentration against Streptococcus pneumoniae SV-1 in vitro.
[10] = system: Staphylococcus aureus; experiment: Minimum inhibitory concentration against Staphylococcus aureus UC-76 in vitro.
[11] = system: Enterococcus faecalis; experiment: Minimum inhibitory concentration against Streptococcus faecalis MGH-2 in vitro.
[12] = system: Enterobacter cloacae; experiment: Minimum inhibitory concentration against Enterobacter cloacae HA 2646 in vitro.
[13] = system: Staphylococcus aureus; experiment: Minimum inhibitory concentration against Staphylococcus aureus H228 in vitro.
[14] = system: Pseudomonas aeruginosa; experiment: Minimum inhibitory concentration against Pseudomonas aeruginosa UI-18 in vitro.

## NCC1CCN(c2cc3c(cc2F)c(=O)c(C(=O)O)cn3C2CC2)C1 (configuration not stated)
[1]
  MIC: 0.006 µg/mL (≈ 0.0174 µM)
[2]
  DNA cleavage conc (gyrase): 0.5 µg/mL
[3]
  ED50: > 100 mg/kg
[4]
  MIC: 0.05 µg/mL (≈ 0.145 µM)
[5]
  MIC: 0.025 µg/mL (≈ 0.0724 µM)
[6]
  ED50: 2 mg/kg
[7]
  MIC: 0.2 µg/mL (≈ 0.579 µM)
[8]
  MIC: 0.05 µg/mL (≈ 0.145 µM)
[9]
  MIC: 0.003 µg/mL (≈ 0.00869 µM)
[10]
  MIC: 0.006 µg/mL (≈ 0.0174 µM)
[11]
  MIC: 0.025 µg/mL (≈ 0.0724 µM)
[12]
  MIC: 0.05 µg/mL (≈ 0.145 µM)
[13]
  MIC: 0.025 µg/mL (≈ 0.0724 µM)
[14]
  MIC: 0.8 µg/mL (≈ 2.32 µM)

## CCNCC1CCN(c2c(F)cc3c(=O)c(C(=O)O)cn4c3c2OCC4C)C1 (configuration not stated)
[1]
  MIC: 0.05 µg/mL (≈ 0.128 µM)
[2]
  DNA cleavage conc (gyrase): 0.5 µg/mL
[3]
  ED50: > 100 mg/kg
[4]
  MIC: 0.4 µg/mL (≈ 1.03 µM)
[5]
  MIC: 0.05 µg/mL (≈ 0.128 µM)
[6]
  ED50: 11 mg/kg
[7]
  MIC: 0.8 µg/mL (≈ 2.05 µM)
[8]
  MIC: 0.1 µg/mL (≈ 0.257 µM)
[9]
  MIC: 0.05 µg/mL (≈ 0.128 µM)
[10]
  MIC: 0.025 µg/mL (≈ 0.0642 µM)
[11]
  MIC: 0.1 µg/mL (≈ 0.257 µM)
[12]
  MIC: 0.2 µg/mL (≈ 0.514 µM)
[13]
  MIC: 0.2 µg/mL (≈ 0.514 µM)
[14]
  MIC: 0.8 µg/mL (≈ 2.05 µM)

## CC1COc2c(N3CCC(CN)C3)c(F)cc3c(=O)c(C(=O)O)cn1c23 (configuration not stated)
[1]
  MIC: 0.05 µg/mL (≈ 0.138 µM)
[2]
  DNA cleavage conc (gyrase): 0.5 µg/mL
[3]
  ED50: > 100 mg/kg
[4]
  MIC: 0.4 µg/mL (≈ 1.11 µM)
[5]
  MIC: 0.025 µg/mL (≈ 0.0692 µM)
[7]
  MIC: 0.8 µg/mL (≈ 2.21 µM)
[8]
  MIC: 0.2 µg/mL (≈ 0.553 µM)
[9]
  MIC: 0.025 µg/mL (≈ 0.0692 µM)
[10]
  MIC: 0.05 µg/mL (≈ 0.138 µM)
[11]
  MIC: 0.1 µg/mL (≈ 0.277 µM)
[12]
  MIC: 0.2 µg/mL (≈ 0.553 µM)
[13]
  MIC: 0.2 µg/mL (≈ 0.553 µM)
[14]
  MIC: 1.6 µg/mL (≈ 4.43 µM)

## O=C(O)c1cn(C2CC2)c2c(Cl)c(N3CCNCC3)c(F)cc2c1=O
[1]
  MIC: 0.025 µg/mL (≈ 0.0683 µM)
[2]
  DNA cleavage conc (gyrase): 0.5 µg/mL
[3]
  ED50: 0.8 mg/kg
[4]
  MIC: 0.05 µg/mL (≈ 0.137 µM)
[5]
  MIC: 0.2 µg/mL (≈ 0.547 µM)
[6]
  ED50: 0.4 mg/kg
[7]
  MIC: 0.1 µg/mL (≈ 0.273 µM)
[8]
  MIC: 0.025 µg/mL (≈ 0.0683 µM)
[9]
  MIC: 0.1 µg/mL (≈ 0.273 µM)
[10]
  MIC: 0.05 µg/mL (≈ 0.137 µM)
[11]
  MIC: 0.4 µg/mL (≈ 1.09 µM)
[12]
  MIC: 0.025 µg/mL (≈ 0.0683 µM)
[13]
  MIC: 0.1 µg/mL (≈ 0.273 µM)
[14]
  MIC: 0.4 µg/mL (≈ 1.09 µM)

## CNCC1CCN(c2cc3c(cc2F)c(=O)c(C(=O)O)cn3C2CC2)C1 (configuration not stated)
[1]
  MIC: 0.1 µg/mL (≈ 0.278 µM)
[2]
  DNA cleavage conc (gyrase): 0.5 µg/mL
[3]
  ED50: 35 mg/kg
[4]
  MIC: 0.2 µg/mL (≈ 0.556 µM)
[5]
  MIC: 0.05 µg/mL (≈ 0.139 µM)
[7]
  MIC: 0.4 µg/mL (≈ 1.11 µM)
[8]
  MIC: 0.1 µg/mL (≈ 0.278 µM)
[9]
  MIC: 0.05 µg/mL (≈ 0.139 µM)
[10]
  MIC: 0.025 µg/mL (≈ 0.0696 µM)
[11]
  MIC: 0.1 µg/mL (≈ 0.278 µM)
[12]
  MIC: 0.2 µg/mL (≈ 0.556 µM)
[13]
  MIC: 0.2 µg/mL (≈ 0.556 µM)
[14]
  MIC: 0.8 µg/mL (≈ 2.23 µM)

## Nc1c(N2CCNCC2)c(F)cc2c(=O)c(C(=O)O)cn(C3CC3)c12
[1]
  MIC: 0.2 µg/mL (≈ 0.577 µM)
[2]
  DNA cleavage conc (gyrase): 2.5 µg/mL
[3]
  ED50: 58 mg/kg
[4]
  MIC: 0.8 µg/mL (≈ 2.31 µM)
[5]
  MIC: 6.3 µg/mL (≈ 18.2 µM)
[6]
  ED50: 2 mg/kg
[7]
  MIC: 0.4 µg/mL (≈ 1.15 µM)
[8]
  MIC: 0.4 µg/mL (≈ 1.15 µM)
[9]
  MIC: 12.5 µg/mL (≈ 36.1 µM)
[10]
  MIC: 0.8 µg/mL (≈ 2.31 µM)
[11]
  MIC: 12.5 µg/mL (≈ 36.1 µM)
[12]
  MIC: 0.4 µg/mL (≈ 1.15 µM)
[13]
  MIC: 6.3 µg/mL (≈ 18.2 µM)
[14]
  MIC: 0.8 µg/mL (≈ 2.31 µM)

## CC(C)NCC1CCN(c2c(F)cc3c(=O)c(C(=O)O)cn4c3c2OCC4C)C1 (configuration not stated)
[1]
  MIC: 0.4 µg/mL (≈ 0.991 µM)
[3]
  ED50: 8 mg/kg
[4]
  MIC: 0.8 µg/mL (≈ 1.98 µM)
[5]
  MIC: 0.2 µg/mL (≈ 0.496 µM)
[6]
  ED50: 2 mg/kg
[7]
  MIC: 3.1 µg/mL (≈ 7.68 µM)
[8]
  MIC: 0.2 µg/mL (≈ 0.496 µM)
[9]
  MIC: 0.05 µg/mL (≈ 0.124 µM)
[10]
  MIC: 0.4 µg/mL (≈ 0.991 µM)
[11]
  MIC: 0.05 µg/mL (≈ 0.124 µM)
[12]
  MIC: 0.4 µg/mL (≈ 0.991 µM)
[13]
  MIC: 0.05 µg/mL (≈ 0.124 µM)
[14]
  MIC: 0.2 µg/mL (≈ 0.496 µM)

## Cl.O=C(O)c1cn(C2CC2)c2c([N+](=O)[O-])c(N3CCNCC3)c(F)cc2c1=O
[1]
  MIC: 0.4 µg/mL
[3]
  ED50: 10 mg/kg
[4]
  MIC: 0.8 µg/mL
[5]
  MIC: 12.5 µg/mL
[6]
  ED50: 3 mg/kg
[7]
  MIC: 3.1 µg/mL
[8]
  MIC: 0.2 µg/mL
[9]
  MIC: 12.5 µg/mL
[10]
  MIC: 0.4 µg/mL
[11]
  MIC: 6.3 µg/mL
[12]
  MIC: 0.2 µg/mL
[13]
  MIC: 1.6 µg/mL
[14]
  MIC: 1.6 µg/mL

## Cl.Nc1c(N2CCC(N)C2)c(F)cc2c(=O)c(C(=O)O)cn(C3CC3)c12 (configuration not stated)
[1]
  MIC: 0.1 µg/mL
[2]
  DNA cleavage conc (gyrase): 18 µg/mL
[3]
  ED50: 50 mg/kg
[4]
  MIC: 0.4 µg/mL
[5]
  MIC: 3.1 µg/mL
[6]
  ED50: 6 mg/kg
[7]
  MIC: 0.8 µg/mL
[8]
  MIC: 0.4 µg/mL
[9]
  MIC: 3.1 µg/mL
[10]
  MIC: 0.4 µg/mL
[11]
  MIC: 3.1 µg/mL
[12]
  MIC: 0.2 µg/mL
[13]
  MIC: 3.1 µg/mL
[14]
  MIC: 1.6 µg/mL

## CC1COc2c(N3CCC(N)C3)c(F)cc3c(=O)c(C(=O)O)cn1c23.Cl (configuration not stated)
[1]
  MIC: 0.2 µg/mL
[2]
  DNA cleavage conc (gyrase): 0.75 µg/mL
[3]
  ED50: 25 mg/kg
[4]
  MIC: 0.4 µg/mL
[5]
  MIC: 0.2 µg/mL
[6]
  ED50: 2 mg/kg
[7]
  MIC: 0.8 µg/mL
[8]
  MIC: 0.4 µg/mL
[9]
  MIC: 0.8 µg/mL
[10]
  MIC: 0.1 µg/mL
[11]
  MIC: 1.6 µg/mL
[12]
  MIC: 0.4 µg/mL
[13]
  MIC: 1.6 µg/mL
[14]
  MIC: 0.4 µg/mL

## CC(C)NCC1CCN(c2cc3c(cc2F)c(=O)c(C(=O)O)cn3C2CC2)C1.Cl (configuration not stated)
[1]
  MIC: 0.05 µg/mL
[3]
  ED50: 25 mg/kg
[4]
  MIC: 0.2 µg/mL
[5]
  MIC: 0.05 µg/mL
[6]
  ED50: 4 mg/kg
[7]
  MIC: 0.8 µg/mL
[8]
  MIC: 0.1 µg/mL
[9]
  MIC: 0.025 µg/mL
[10]
  MIC: 0.025 µg/mL
[11]
  MIC: 0.1 µg/mL
[12]
  MIC: 0.1 µg/mL
[13]
  MIC: 0.2 µg/mL
[14]
  MIC: 3.1 µg/mL

## Cl.NC1CCN(c2c(F)cc3c(=O)c(C(=O)O)cn(C4CC4)c3c2[N+](=O)[O-])C1 (configuration not stated)
[1]
  MIC: 0.4 µg/mL
[3]
  ED50: 30 mg/kg
[4]
  MIC: 0.4 µg/mL
[5]
  MIC: 1.6 µg/mL
[6]
  ED50: 9 mg/kg
[7]
  MIC: 0.8 µg/mL
[8]
  MIC: 0.2 µg/mL
[9]
  MIC: 1.6 µg/mL
[10]
  MIC: 0.2 µg/mL
[11]
  MIC: 1.6 µg/mL
[12]
  MIC: 0.2 µg/mL
[13]
  MIC: 0.8 µg/mL
[14]
  MIC: 1.6 µg/mL
